High-throughput results: PubChem BioAssay, several laboratories
Only some compounds are listed: those with a hit (about 1.4% of all), similar ones and a draw of the others.
Rev-erbA mod = Rev-erb alpha (human) modulation; Rev-erbα–FITC-DNA binding, fluorescence polarization, 90 min; P20393; actives 0.79% (n = 370,000); activity, % at 10 µM;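 active means activity above about 14%, limit read from the data; passing the limit was not always enough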
PG9 binder = binds the HIV-1 gp120 antibody PG9. TR-FRET gp120-PG9 antibody binding. AID 624416. actives 0.43% (n = 360,000). inhibition, % at 6.7 µM; in the data active means inhibition above about 8.5%
NR2E3 ag-1 = activates human NR2E3 receptor; Q9Y5X4; CHO-S Gal4-NCOR/VP16-NR2E3 two-hybrid, luciferase; inhibition of corepressor binding, % at 3.98 µM; actives 0.35% (n = 360,000); AID 602229;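 active means inhibition above the mean of all tested compounds plus 3 SD, cut at about 70% in these data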;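 further: higher means lower luciferase signal from less NR2E3 corepressor binding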
Target sequence (Q9Y5X4 whole entry, looked up, the tested form may be a part): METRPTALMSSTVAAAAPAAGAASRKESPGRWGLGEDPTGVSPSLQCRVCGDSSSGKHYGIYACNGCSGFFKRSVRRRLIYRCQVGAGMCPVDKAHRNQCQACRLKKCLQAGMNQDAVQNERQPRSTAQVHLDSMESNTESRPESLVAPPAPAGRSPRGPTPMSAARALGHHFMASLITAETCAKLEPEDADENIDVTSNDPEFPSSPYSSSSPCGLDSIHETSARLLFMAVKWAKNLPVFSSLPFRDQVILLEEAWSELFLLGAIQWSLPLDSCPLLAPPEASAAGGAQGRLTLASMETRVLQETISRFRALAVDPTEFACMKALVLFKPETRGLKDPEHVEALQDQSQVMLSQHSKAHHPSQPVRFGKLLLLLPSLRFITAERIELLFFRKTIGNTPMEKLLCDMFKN
NR2E3 ag-2 = agonists of human nuclear receptor NR2E3. Q9Y5X4. GST-NR2E3/biotin-RetCOR TR-FRET, 1536-well. inhibition of corepressor binding, % at 4.78 µM. actives 0.12% (n = 320,000). AID 2300;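 active means percent inhibition above the cutoff of mean plus 3 SD of all tested compounds, set per screening campaign, cut at about 20% in these data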
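Assay system: NR2E3–RetCOR corepressor complex. Quantity: 1.35 nM GST-NR2E3. Buffer or medium: pH 7.5 Tris-based buffer. Reagent: biotinylated RetCOR corepressor at 7 nM final. Schedule: 5 h at 4 °C. Detection: TR-FRET, emission read at 617 and 671 nm. Replicates: one well per compound, singlicate testing.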
Rev-erbA confirm = confirmation of modulators of human Rev-erb alpha DNA binding. shares compounds with Rev-erbA mod. Rev-erb alpha FITC-DNA binding, fluorescence polarization, 90 min. activation, % at 25 µM. actives 61% (n = 3,000);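 active means activation at or above a set limit, or at least 3 SD above the negative control mean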
RORg DNA counter = RORgamma DNA-binding activity, dose-response counter-screen. shares compounds with Rev-erbA mod. purified RORgamma protein-FITC-DNA binding, fluorescence polarization. IC50, µM. actives 8% (n = 910). AID 1259320;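 active means Compounds whose fitted half-maximal concentration for disrupting protein-DNA binding is below 10 micromolar; the record names Rev-erb in its text, so the target is in doubt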
Each line names hits and unclear results; the compound was inactive in the other large screens (follow-up assays come after a bar, where shown).

C[C@]12Cc3ccccc3C1CC1=N[C@@H](c3ccccn3)O[C@@]13C[C@@H]2C(=O)N3C1CCN(Cc2ccccc2)CC1 (some centres undefined)	none (no result: NR2E3 ag-1, NR2E3 ag-2)
CCc1nnc(NC(=O)CSc2nc3cc(OC)ccc3cc2C)s1	Rev-erbA mod 165 | Rev-erbA confirm inactive
COC(=O)C1=C(C(=O)OC)[C@@H]2Nc3ccccc3[C@@]23C[C@@H](C(=O)OC)N(C(=O)c2ccco2)C3=N1	none
O=C(Nc1ccc(F)cc1)Nc1ccc(Oc2ncnc3cc(Cl)ccc23)nc1	Rev-erbA mod 51 | Rev-erbA confirm inactive
Cc1oc(-c2cccs2)cc1C(=O)N1CCC(C)(C(=O)NS(=O)(=O)C2CC2)C1 (centres undefined)	none (no result: NR2E3 ag-2)
Cc1cc(C)c2oc(=O)cc(CN3CCN(Cc4ccccc4)CC3)c2c1	none
NC1=NC(=Nc2cccc(S(N)(=O)=O)c2)c2ccccc21	none
CCCCc1ccc(NC(=O)COC(=O)c2ccc3ncsc3c2)cc1	Rev-erbA mod 17 (no result: NR2E3 ag-2) | Rev-erbA confirm inactive
CC(O)CNc1ncnc2nc[nH]c12 (centres undefined)	none
Cc1cc(Nc2ccc(Cl)cc2)nc(-c2ccccc2O)n1	Rev-erbA mod 29 (no result: NR2E3 ag-2) | Rev-erbA confirm inactive
C/C(CC(=O)NCc1ccco1)=N\NC(=O)COc1ccc(Cl)cc1Cl	none
Clc1ccc(Oc2ncnc3oc(-c4ccccc4)cc23)cc1	Rev-erbA mod 37 | Rev-erbA confirm 18
CC(=O)c1ccc(N2CCN(S(=O)(=O)c3ccc4c(c3)CC(C)N4C(=O)C3CC3)CC2)cc1 (centres undefined)	Rev-erbA mod 30.8 | Rev-erbA confirm 24.2
O=C(Nc1nc(=O)n(C(=O)C2CC2)s1)c1ccccc1	none
CCN1CCN(S(=O)(=O)c2cccs2)CC1	none
Cc1cc(Br)c2nc(-c3ccccc3)c(Cc3cccc(Cl)c3)n2c1	Rev-erbA mod 27 (no result: NR2E3 ag-2) | Rev-erbA confirm 15
Cn1cncc1C#Cc1ccc2cc(C3(O)CCCCC3)oc(=O)c2c1	Rev-erbA mod 70 | Rev-erbA confirm 43 | RORg DNA counter inactive
O=C(Nc1nnc([C@@H]2C[C@H](O)[C@@H](CO)O2)s1)Nc1cccc2c1CCCC2	none (no result: NR2E3 ag-2)
CN(C)C=Nc1ncc2c3ccccc3n(Cc3ccccc3)c2c1C#N	Rev-erbA mod 34 | Rev-erbA confirm 30
O=C1c2ccccc2C(c2nnnn2Cc2ccccc2)N1CCc1ccc(O)cc1 (centres undefined)	none (no result: NR2E3 ag-2)
COc1cc(S(=O)(=O)n2cnc(C)c2)ccc1Br	none
COc1nc2ccc(C)cc2cc1-c1noc(-c2cccnc2)n1	Rev-erbA mod 35 | Rev-erbA confirm inactive
O=C(Nc1ccc(Oc2ccccc2)nc1)[C@H]1O[C@@H](n2ccc(=O)[nH]c2=O)[C@H](O)[C@@H]1O	Rev-erbA mod 19.9 (no result: NR2E3 ag-2) | Rev-erbA confirm inactive
Cc1ccc(NC(=O)CNC(=O)c2ccc(Oc3ccccc3)cc2)nc1	none
N#Cc1ccc(-c2cccnc2)nc1SCc1ccc(Cl)cc1Cl	Rev-erbA mod 19.6 | Rev-erbA confirm inactive
COc1ccc2c(C)cc(SCC(=O)Nc3ccc(Cl)cn3)nc2c1	Rev-erbA mod 55 | Rev-erbA confirm inactive
Cc1ccc(S(=O)(=O)CCc2nnc(NC(=O)c3cccs3)s2)cc1	none
O=C1CCC([N+](=O)[O-])C(c2ccccc2F)N1 (centres undefined)	none
O=[N+]([O-])c1ccc(N2CCCCC2)s1	Rev-erbA mod 23 | Rev-erbA confirm 18
O=C(NCc1ccccn1)c1ccc(Cn2c(=S)[nH]c3ccccc3c2=O)cc1	none
C=CCn1c(SCc2ccc(Cl)cc2)nc2cc(C(=O)N3CCC(C(N)=O)CC3)ccc2c1=O	none
N#C/C(=C(/O)c1cccc(F)c1)c1nc2ccccc2s1	none
Cc1nc2c(C)cccn2c(=O)c1NC(=O)c1cccs1	none
O=C(CCS(=O)(=O)c1ccccc1)Nc1ccccc1-c1nc2ccccc2s1	Rev-erbA mod 44 | Rev-erbA confirm 40 | RORg DNA counter 2.1
COC(=O)c1ccc(Cn2ccc3ccc(-c4ccc5ccn(C(=O)c6ccccc6OC)c5c4)cc32)cc1	Rev-erbA mod 47 (no result: PG9 binder, NR2E3 ag-1, NR2E3 ag-2) | Rev-erbA confirm 72 | RORg DNA counter inactive
Cc1cnc(C=NNC(N)=S)c2cccc(N)c12	none (no result: NR2E3 ag-2)
COc1ccc(C2=NN(CCC(=O)NC3CCCCC3C)C(=O)CC2)cc1 (centres undefined)	none (no result: NR2E3 ag-2)
O=C(CSc1nc(C2CC2)nc2ccccc12)Nc1ccccc1Cl	Rev-erbA mod 21 | Rev-erbA confirm inactive
COC(=O)Cn1cnc2c(cnn2-c2ccc(OC)cc2)c1=O	none
COc1ccc(-c2cc(-c3ccccc3)nc(SCC(=O)Nc3nccs3)c2C#N)cc1	Rev-erbA mod 78 | Rev-erbA confirm 61 | RORg DNA counter inactive
Cc1nnc2c(NCCC(C)C)nc3ccccc3n12	Rev-erbA mod 23 (no result: NR2E3 ag-2) | Rev-erbA confirm inactive
O=C(CCc1nc2sc3c(c2c(=O)[nH]1)CCCC3)NCCc1ccc(Cl)cc1	Rev-erbA mod 21 (no result: NR2E3 ag-2) | Rev-erbA confirm inactive
CC(=O)Nc1ccc2c(COC(=O)CC3Sc4ccccc4NC3=O)cc(=O)oc2c1 (centres undefined)	Rev-erbA mod 52.7 | Rev-erbA confirm 26.2
COc1cc(CCC(=O)OCC(=O)NCC2CCCCC2)cc(OC)c1OC	Rev-erbA mod 16 | Rev-erbA confirm inactive
COc1ccc(-c2nc3ccc(Br)cn3c2Cc2cccc(F)c2)cc1OC	Rev-erbA mod 18 (no result: NR2E3 ag-2) | Rev-erbA confirm inactive
COc1ccc(-c2oc3ccccc3c(=O)c2OC(=O)c2ccc(C)cc2)cc1	Rev-erbA mod 22 | Rev-erbA confirm 36 | RORg DNA counter inactive
O=C(CCc1c[nH]c2ccccc12)NCCc1ccc2c(c1)OCCO2	Rev-erbA mod 28 | Rev-erbA confirm 32 | RORg DNA counter inactive
Cn1nnnc1SCc1nc2ccccc2s1	Rev-erbA mod 22 | Rev-erbA confirm inactive
Cn1c(=O)c2c(SCC(=O)Nc3ccccc3F)nc(-c3ccccc3F)nc2n(C)c1=O	Rev-erbA mod 26 | Rev-erbA confirm inactive
CN(C)C=Nc1ncc2c3ccccc3n(CCN(C)C)c2c1C#N	none
Cc1cccc2nc(-c3ccco3)c(Nc3ccccc3)n12	none
CCOc1ccccc1NC(=O)c1nnn(CC(=O)Nc2cc(C)cc(C)c2)c1N	Rev-erbA mod 21.3 | Rev-erbA confirm 32.1 | RORg DNA counter inactive
